Measured values taken from ChEMBL document CHEMBL1125757, “Design of potent protein kinase inhibitors using the bisubstrate approach” (J Med Chem, 1991).
Where a SMILES comes first, the peptide text is derived from it. The star is where a group is joined. X1 = CN(C)c1ccc(S(=O)(=O)*)c2ccccc12

Tests used:
Format in all cases: protein assay
[1] = biological target: T1, cAMP-dependent protein kinase (PKA) (Homo sapiens, UniProt P22694+P17612+P22612); assay: Inhibition of cAMP-dependent protein kinase (PKA).
In short: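 Protein kinase A (1 μg) with histone IIA 60 μg/mL, MgCl2 5 mM and [γ-³²P]ATP 10 μM (2000-4000 cpm/pmol) in Tris/HCl pH 7.0, inhibitor at various concentrations. 30 °C for 7 min, stopped with 12% TCA plus BSA carrier, reprecipitated, histone ³²P counted by scintillation.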

[2] = biological target: Protein kinase C (PKC); assay: Inhibition of protein kinase C (PKC)
In short: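 Reaction mix: protein kinase C (0.5 μg), histone IIIS 60 μg/mL, MgCl2 5 mM, CaCl2 0.5 mM, phosphatidylserine 50 μg/mL, diolein 5 μg/mL, [γ-³²P]ATP 10 μM, Tris/HCl pH 7.5, inhibitor at various concentrations. 30 °C for 7 min, stopped with TCA/BSA, precipitated twice, scintillation counting.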

[3] = biological target: Protein kinase C (PKC); assay: Displacement of ATP from protein kinase C (PKC)
In short: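 ATP-competition kinetics: Lineweaver-Burk plots at several inhibitor concentrations, with Ki taken from a secondary plot of apparent Km versus inhibitor concentration. Radiometric [γ-³²P]ATP assay in Tris/HCl pH 7.5 with MgCl2 5 mM, CaCl2 0.5 mM, phosphatidylserine 50 μg/mL, diolein 5 μg/mL and protein kinase C 0.5 μg. Run in triplicate.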

[4] = biological target: T1, cAMP-dependent protein kinase (PKA); assay: Displacement of ATP from protein kinase A (PKA)
In short: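 ATP-competition kinetics: Lineweaver-Burk plots at several inhibitor concentrations, with Ki taken from a secondary plot of apparent Km versus inhibitor concentration. Radiometric [γ-³²P]ATP phosphorylation assay in Tris/HCl pH 7.0 with MgCl2 5 mM and protein kinase A 1 μg, 30 °C, stopped with trichloroacetic acid. Run in triplicate.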

Row | SMILES | IC50 [1] [µM] | IC50 [2] [µM] | Ki [3] [µM] | Ki [4] [µM]
1 | NCCNS(=O)(=O)c1cccc2cnccc12 | 2 | 7 | – | –
2 | COC(=O)CCNCCNS(=O)(=O)c1cccc2cnccc12 | 2 | 20 | – | –
3 | N=C(N)NCCC[C@H](NC(=O)[C@H](CCCNC(=N)N)NC(=O)[C@H](CCCNC(=N)N)NC(=O)[C@H](CCCNC(=N)N)NC(=O)[C@H](CCCNC(=N)N)NC(=O)[C@H](CCCNC(=N)N)NC(=O)[C@H](CO)NC(=O)CCNCCNS(=O)(=O)c1cccc2cnccc12)C(=O)O | 0.003 | 0.3 | 0.1 | 0.004
4 | CC1CNCCN1S(=O)(=O)c1cccc2cnccc12.Cl.Cl (centres undefined) | – | 6 | 6 | –
5 | O=S(=O)(c1cccc2cnccc12)N1CCNCC1 | 6 | 12 | – | –
6 | C[C@H](NC(=O)[C@H](C)NS(=O)(=O)c1ccc(N(C)C)c2ccccc12)C(=O)N[C@@H](C)C(=O)N[C@@H](CCCN=C(N)N)C(=O)N[C@@H](CCCN=C(N)N)C(=O)N[C@@H](CCCN=C(N)N)C(=O)N[C@@H](CCCN=C(N)N)C(=O)O (X1-AAARRRR-OH) | > 75 | > 75 | – | –
